Assay results published in ChEMBL document CHEMBL1156107, “Synthesis of new alkylaminooxysterols with potent cell differentiating activities: identification of leads for the treatment of cancer and neurodegenerative diseases” (J Med Chem, 2009).
Activity calls are given as the source filed them. The rule behind the calls is not given here.

How the values were obtained:
U-87MG ATCC [1] = assay: Induction of neurite outgrowth in human U87 cells at 2 to 5 uM after 48 hrs by crystal violet staining; format: functional, cell-based
P19 [2] = assay: Cytotoxicity against mouse P19 cells after 3 days by trypan blue exclusion assay; format: functional, cell-based; conditions: p19
Outline: (§1)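 U937 and P19 cells treated with compound. Cell death scored by trypan blue exclusion, with cells scraped, suspended in 0.25% w/v trypan blue in PBS and counted in a Malassez cell. IC50 is the concentration giving 50% cytotoxicity.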

P19 [3] = assay: Induction of neurite outgrowth in mouse P19 cells at 2 to 5 uM after 48 hrs by crystal violet staining; format: functional, cell-based
U-937 [4] = assay: Induction of dendrite out growth in IL-4/GMCSF-stimulated human U937 cells assessed as dendrite length at 100 nM after 48 hrs by light microscopy; format: functional
Outline: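 U937 cells at 1.1 × 10⁶ cells/mL were primed with 10 ng/mL PMA for 48 h in RPMI with 10% heat-inactivated serum. Adherent cells were then given 100 ng/mL IL-4 plus 100 ng/mL GM-CSF or 100 nM compound for 48 h. Dendrite length scored by light microscopy, from none to over 100 μm with a contact network.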

P19 [5] = assay: Induction of dendrite out growth in IL-4/GMCSF-stimulated mouse P19 cells assessed as dendrite length at 100 nM after 48 hrs by light microscopy; format: functional
N2a [6] = assay: Induction of neurite outgrowth in mouse Neuro2a cells at 2 to 5 uM after 48 hrs by crystal violet staining; format: functional, cell-based
SK-N-SH [7] = assay: Induction of neurite outgrowth in human SK-N-SH cells at 2 to 5 uM after 48 hrs by crystal violet staining; format: functional, cell-based
SH-SY5Y [8] = assay: Induction of neurite outgrowth in human SH-SY5Y cells at 2 to 5 uM after 48 hrs by crystal violet staining; format: functional, cell-based
U-937 [9] = assay: Cytotoxicity against human U937 cells after 3 days by trypan blue exclusion assay; format: functional, cell-based; conditions: u-937; outline: as §1
TS/A = assay: Cytotoxicity against mouse TSA cells up to 20 uM after 72 hrs by trypan blue exclusion assay; format: functional, cell-based
Outline: (§2)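 Tumor lines grown at 37 °C in 5% CO₂, in RPMI 1640 or DMEM with FBS. Cells exposed to compound from 10 nM to 20 μM for 72 h. Cytotoxicity counted by trypan blue exclusion: cells scraped, suspended in 0.25% w/v trypan blue in PBS and counted in a Malassez cell under light microscopy. IC50 is the concentration giving 50% cytotoxicity.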

SK-N-SH [10] = assay: Induction of neurite outgrowth in human SK-N-SH cells at 100 nM after 48 hrs by crystal violet staining; format: functional, cell-based
SH-SY5Y [11] = assay: Cytotoxicity against human SH-SY5Y cells up to 20 uM after 72 hrs by trypan blue exclusion assay; format: functional, cell-based; outline: as §2
SW-620 = assay: Cytotoxicity against human SW620 cells up to 20 uM after 72 hrs by trypan blue exclusion assay; format: functional, cell-based; outline: as §2
Mus musculus = organism: Mus musculus; assay: Neuroprotective activity in mouse motoneuron assessed as cell proliferation at 10 nM treated for 3 days measured on day 2 to 6 post-treatment by cell counting method; format: functional; conditions: in the assay text read “cell survival” for “cell proliferation”
Outline: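 Purified mouse motoneurons; solvent vehicle, 100 ng/mL BDNF or 10 nM test agent added immediately after seeding; cells counted at days 2, 3, 4 and 6; surviving motoneurons expressed as percentage.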

U-87MG ATCC [12] = assay: Induction of neurite outgrowth in human U87 cells at 100 nM after 48 hrs by crystal violet staining; format: functional, cell-based
HCT-8 = assay: Cytotoxicity against human HCT8 cells up to 20 uM after 72 hrs by trypan blue exclusion assay; format: functional, cell-based; outline: as §2
N2a [13] = assay: Induction of neurite outgrowth in mouse Neuro2a cells at 100 nM after 48 hrs by crystal violet staining; format: functional, cell-based
P19 [14] = assay: Cytotoxicity against mouse P19 cells up to 20 uM after 72 hrs by trypan blue exclusion assay; format: functional, cell-based; outline: as §2
P19 [15] = assay: Cytotoxicity against mouse P19 cells up to 20 uM after 3 days by trypan blue exclusion assay; format: functional, cell-based; outline: as §1
MCF7 = assay: Cytotoxicity against human MCF7 cells up to 20 uM after 72 hrs by trypan blue exclusion assay; format: functional, cell-based; outline: as §2
N2a [16] = assay: Cytotoxicity against mouse Neuro2a cells up to 20 uM after 72 hrs by trypan blue exclusion assay; format: functional, cell-based; outline: as §2
KG-1 = assay: Cytotoxicity against human KG1 cells up to 20 uM after 72 hrs by trypan blue exclusion assay; format: functional, cell-based; outline: as §2
B16-F10 = assay: Cytotoxicity against mouse B16F10 cells up to 20 uM after 72 hrs by trypan blue exclusion assay; format: functional, cell-based; outline: as §2
P19 [17] = assay: Induction of mouse P19 cell differentiation into neuron assessed as stimulation of MAP2A expression at 10 nM after 48 hrs by immunocytochemistry; format: functional, cell-based
Outline: (§3)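 P19 cells seeded at 10 000/well and treated with vehicle or 10 nM compound. Cells fixed in 4% paraformaldehyde, permeabilized with 1% BSA/0.05% saponin and blocked in 3% BSA. Stained with anti-MAP2A (1/100) or anti-β3-tubulin (1/200) for 1 h at room temperature, then TRITC secondary, and viewed by fluorescence microscopy.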

P19 [18] = assay: Induction of neuritogenesis in mouse P19 cells assessed as dendrite expansion at 10 nM after 48 hrs by light microscopy; format: functional, cell-based
Outline: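 P19 embryonal carcinoma cells exposed to 10 nM or solvent vehicle for 48 h; dendrite expansion and cell-contact network assessed by light microscopy.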

P19 [19] = assay: Induction of mouse P19 cell differentiation into neuron assessed as stimulation of NMDAR1 expression at 10 nM after 48 hrs by Western blotting; format: functional, cell-based
Outline: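 P19 cells treated with 10 nM compound for 48 h and lysed in Tris pH 7.4 RIPA-type buffer. Proteins run on 7.5% SDS-PAGE and blotted to PVDF. Probed overnight at 4 °C with anti-NMDAR1 (1:1000), with GAPDH as loading control, and detected by enhanced chemiluminescence.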

P19 [20] = assay: Induction of neurite outgrowth in mouse P19 cells at 100 nM after 48 hrs by crystal violet staining; format: functional, cell-based
U-87MG ATCC [21] = assay: Cytotoxicity against human U87 cells up to 20 uM after 72 hrs by trypan blue exclusion assay; format: functional, cell-based; outline: as §2
U-937 [22] = assay: Cytotoxicity against human U937 cells up to 20 uM after 72 hrs by trypan blue exclusion assay; format: functional, cell-based; outline: as §2
SK-MEL-28 = assay: Cytotoxicity against human SK-MEL-28 cells up to 20 uM after 72 hrs by trypan blue exclusion assay; format: functional, cell-based; outline: as §2
A549 = assay: Cytotoxicity against human A549 cells up to 20 uM after 72 hrs by trypan blue exclusion assay; format: functional, cell-based; outline: as §2
SH-SY5Y [23] = assay: Induction of neurite outgrowth in human SH-SY5Y cells at 100 nM after 48 hrs by crystal violet staining; format: functional, cell-based
Outline: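 Cells exposed to 100 nM compound for 48 h on poly-D-lysine-coated inserts with a 3 μm pore membrane. Neurites crossing the membrane were methanol-fixed and stained, cell bodies were removed, and the dye was extracted and read at 562 nm.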

P19 [24] = assay: Induction of mouse P19 cell differentiation into neuron assessed as stimulation of beta-3 tubulin expression at 10 nM after 48 hrs by immunocytochemistry; format: functional, cell-based; outline: as §3
SK-N-SH [25] = assay: Cytotoxicity against human SK-N-SH cells up to 20 uM after 72 hrs by trypan blue exclusion assay; format: functional, cell-based; outline: as §2
U-937 [26] = assay: Cytotoxicity against human U937 cells up to 20 uM after 3 days by trypan blue exclusion assay; format: functional, cell-based; outline: as §1
NB-4 = assay: Cytotoxicity against human NB4 cells up to 20 uM after 72 hrs by trypan blue exclusion assay; format: functional, cell-based; outline: as §2
SH-SY5Y [27] = assay: Induction of neurite outgrowth in human SH-SY5Y cells at 40 to 60 uM after 48 hrs by crystal violet staining; format: functional, cell-based
SK-N-SH [28] = assay: Induction of neurite outgrowth in human SK-N-SH cells at 40 to 60 uM after 48 hrs by crystal violet staining; format: functional, cell-based
P19 [29] = assay: Induction of neurite outgrowth in mouse P19 cells at 40 to 60 uM after 48 hrs by crystal violet staining; format: functional, cell-based
U-87MG ATCC [30] = assay: Induction of neurite outgrowth in human U87 cells at 40 to 60 uM after 48 hrs by crystal violet staining; format: functional, cell-based
N2a [31] = assay: Induction of neurite outgrowth in mouse Neuro2a cells at 40 to 60 uM after 48 hrs by crystal violet staining; format: functional, cell-based

For `CC1=C(/C=C/C(C)=C/C=C/C(C)=C/C(=O)O)C(C)(C)CCC1` [TRETINOIN], the Activity (U-87MG ATCC [1]) was “Active”, the IC50 (P19 [2]) was “Not Active” and the Activity (P19 [3]) was “Active”. For the same compound, the Activity (U-937 [4]) was “inactive”, the Activity (P19 [5]) was “inactive” and the Activity (N2a [6]) was “Active”. For the same compound, the Activity (SK-N-SH [7]) was “Active”, the Activity (SH-SY5Y [8]) was “Active” and the IC50 (U-937 [9]) was “Not Active”.
`CC(C)CCC[C@@H](C)[C@H]1CC[C@H]2C3=C[C@@H](NCCCNCCCCN)[C@@]4(O)C[C@@H](O)CC[C@]4(C)[C@H]3CC[C@]12C` [DENDROGENIN B] was tested, and the Activity (TS/A) was “inactive”, the Activity (SK-N-SH [10]) was “Active” and the Activity (SH-SY5Y [11]) was “inactive”. For the same compound, the Activity (SW-620) was “inactive”, the Activity (Mus musculus) was “Active” and the Activity (U-87MG ATCC [12]) was “Active”. For the same compound, the IC50 (P19 [2]) was “Not Active”, the Activity (HCT-8) was “inactive” and the Activity (N2a [13]) was “Active”. The Activity (P19 [14]) was “inactive”, the Activity (P19 [15]) was “inactive” and the Activity (MCF7) was “inactive”. The Activity (N2a [16]) was “inactive”, the Activity (KG-1) was “inactive” and the Activity (B16-F10) was “inactive”. For the same compound, the Activity (U-937 [4]) was <5 um, the Activity (P19 [5]) was > 100 um and the Activity (P19 [17]) was “Active”. For the same compound, the Activity (P19 [18]) was “Active”, the Activity (P19 [19]) was “Active” and the Activity (P19 [20]) was “Active”. For the same compound, the Activity (U-87MG ATCC [21]) was “inactive”, the Activity (U-937 [22]) was “inactive” and the Activity (SK-MEL-28) was “inactive”. For the same compound, the Activity (A549) was “inactive”, the Activity (SH-SY5Y [23]) was “Active” and the Activity (P19 [24]) was “Active”. The Activity (SK-N-SH [25]) was “inactive”, the IC50 (U-937 [9]) was “Not Active” and the Activity (U-937 [26]) was “inactive”. For the same compound, the Activity (NB-4) was “inactive”.
With `CC/C=C\C/C=C\C/C=C\C/C=C\C/C=C\C/C=C\CCC(=O)O` the Activity (SH-SY5Y [27]) was “Active”, the Activity (SK-N-SH [28]) was “Active” and the Activity (P19 [29]) was “Active”. For the same compound, the Activity (U-87MG ATCC [30]) was “Active” and the Activity (N2a [31]) was “Active”.
